The record followed here is ChEMBL document CHEMBL4385646, “Structural development of 1H-pyrazolo-[3,4-b]pyridine-4-carboxylic acid derivatives as human peroxisome proliferator-activated receptor alpha (PPARα)-selective agonists” (Bioorg Med Chem Lett, 2019).

The source made the active and inactive calls. The rule behind the calls is not given here.

Series [1] deals with T1, Peroxisome proliferator-activated receptor alpha (Homo sapiens) (UniProt Q07869).
T1 sequence (whole entry): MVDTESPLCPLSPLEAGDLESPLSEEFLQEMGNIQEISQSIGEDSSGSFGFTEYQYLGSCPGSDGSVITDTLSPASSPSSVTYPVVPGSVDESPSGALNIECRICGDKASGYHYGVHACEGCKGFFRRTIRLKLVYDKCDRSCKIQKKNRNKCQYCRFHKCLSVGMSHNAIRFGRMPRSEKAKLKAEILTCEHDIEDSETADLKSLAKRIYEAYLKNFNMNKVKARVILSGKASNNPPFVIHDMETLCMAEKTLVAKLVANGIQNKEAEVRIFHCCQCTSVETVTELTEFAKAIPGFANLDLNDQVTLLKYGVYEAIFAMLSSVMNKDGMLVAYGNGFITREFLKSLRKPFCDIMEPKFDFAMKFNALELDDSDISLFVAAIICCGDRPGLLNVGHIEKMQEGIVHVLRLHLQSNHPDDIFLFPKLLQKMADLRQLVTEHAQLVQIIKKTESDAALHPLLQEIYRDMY
Briefly: Transactivation of human GAL4-fused PPARalpha LBD expressed in human HepG2 cells at 1 uM after 24 hrs by dual renilla-luciferase reporter gene assay relative to fenofibrate. It counts as cell-based. In outline:
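HepG2 cells cotransfected with 4xUAS-tk-luc and pBIND-hPPARα. Cells treated 24 h with compound at 1 μM final; fenofibrate 10 μM served as reference and 0.1% DMSO as vehicle. Read-out by reporter gene luciferase assay.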
For orientation: In a reporter assay the amount or activity of a reporter protein is the signal.

Series [2] deals with T2, Peroxisome proliferator-activated receptor alpha (Homo sapiens, UniProt Q07869).
T2 sequence (Q07869 whole entry): T1 sequence (whole entry)
Briefly: Transactivation of human GAL4-fused PPARalpha LBD expressed in human HepG2 cells after 24 hrs by renilla luciferase reporter gene assay. It counts as cell-based.

Series [3] is described as follows: Metabolic stability in human liver microsomes assessed as parent compound remaining at 0.5 uM after 60 mins in presence of NADPH by LC/MS/MS analysis. The following applies: microsomes, 1 h, 0.5 µM. It counts as ADME, Microsome. The essentials: (§1)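 Compound at 0.5 μM incubated with liver microsomes at 37°C for 1 h; result given as percent remaining. Final DMSO 0.2%.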

Series [4] is described as follows: Protein binding in rat plasma at 20 uM after 5 hrs by LC/MS/MS analysis. It counts as ADME, cell-free. The conditions noted are these: 5 h, 20 µM. The essentials: (§2)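 Compound at 20 μM incubated with plasma at 37°C for 5 h; percent bound to protein determined. Final DMSO 0.2%.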
Series [5] is described as follows: Protein binding in human plasma at 20 uM after 5 hrs by LC/MS/MS analysis. The following applies: 5 h, 20 µM. The format is ADME, cell-free. In outline: as §2
The nature of series [6]: Apparent permeability from apical to basolateral side in human Caco2 cells at 25 uM measured up to 2 hrs by LC/MS/MS analysis. The conditions noted are these: Caco-2. It counts as ADME, cell-based. In outline:
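Caco-2 monolayers; permeability measured apical-to-basolateral (A–B) at 25 μM compound, reported as ×10⁻⁶ cm/s.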

Series [7] in a line: Metabolic stability in rat liver microsomes assessed as parent compound remaining at 0.5 uM after 60 mins in presence of NADPH by LC/MS/MS analysis. The format is ADME, Microsome. The conditions noted are these: microsomes, 1 h, 0.5 µM. The essentials:
as §1
A general note: Liver microsomes are a subcellular fraction often used to study metabolism.

A short description of series [8]: Solubility of the compound in pH 7.4 PBS at 100 uM incubated for 10 mins under shaking condition by HPLC analysis. The format is physicochemical. In outline: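 Aqueous solubility determined in PBS, pH 7.4; reported in μM.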
The target of series [9] is T1, Peroxisome proliferator-activated receptor alpha (Homo sapiens). Briefly: Transactivation of human […] PPARalpha LBD expressed in human HepG2 cells at 1 uM by renilla luciferase reporter gene assay relative to control. The format is cell-based.
The target of series [10] is Peroxisome proliferator-activated receptor alpha (Homo sapiens) (UniProt Q07869). Briefly: Displacement of fluormone pan-PPAR green from GST-tagged human PPARalpha ligand binding domain after 3 hrs by TR-FRET assay.

`Cc1cc(C(=O)O)c2c(C(C)C)nn(-c3ccc(I)cc3)c2n1` gave an activation relative to fenofibrate in series [1] of 111. In series [2], the 50% effective concentration (EC50) (as a rule, the concentration giving half of the maximal effect) amounted to 2410 nM. On to `CCC(CC)c1nn(-c2ccc(Cl)cc2)c2nc(C)cc(C(=O)O)c12`, for which, in [1], the activation relative to fenofibrate came to 183. Moreover, in series [2], the concentration for a half-maximal effect (EC50) is over 3570 nM. Take `Cc1cc(C(=O)[O-])c2c(C(C)C)nn(-c3ccc(Cl)cc3)c2n1.[Na+]`: the Stability stood at 91% in series [3] and 92% in series [7]. The PPB in series [4] is recorded as 98.9%; in [5], 99.7%. The Papp A→B (usually the apparent permeability from the apical to the basolateral side of a cell layer) at 2 h, 25 µM in series [6] was 22.5 ×10⁻⁶ cm/s. Also, the solubility (as a rule, the concentration that dissolves in the medium under given conditions) at 10 min, 100 µM in series [8] is over 95 µM. On to `Cc1cc(C(=O)O)c2c(C3CC3)nn(-c3ccc(Cl)cc3)c2n1`, for which the activation relative to fenofibrate in [1] is 24.6. `CCc1cc(C(=O)O)c2c(C(C)C)nn(-c3ccc(Cl)cn3)c2n1`: the activation relative to fenofibrate in series [1] came to 16.2.

For the compound `Cc1cc(C(=O)O)c2c(C)nn(-c3ccccc3)c2n1`, the activation relative to fenofibrate in series [1] worked out at 13.6. Consider `Cc1cc(C(=O)O)c2c(C(C)C)nn(-c3ccc(Br)cc3)c2n1`, for which the activation relative to fenofibrate in series [1] is 85.2. For the same compound, the EC50 in series [2] was over 4010 nM. The compound `CCc1cc(C(=O)O)c2c(C(C)C)nn(-c3ccc(Br)cc3)c2n1` gave an activation relative to fenofibrate in series [1] of 251. For the same compound, in series [2], the EC50 turned out to be 1230 nM. Turning to `CCc1cc(C(=O)O)c2c(C(C)C)nn(-c3ccc(Cl)cc3)c2n1`, in [1], the activation relative to fenofibrate was 196. Moreover, in series [2], the EC50 was determined as 1390 nM. In [1], `CC(C)(Sc1ccc(CCN(CCCCC2CCCCC2)C(=O)NC2CCCCC2)cc1)C(=O)O` showed an activation relative to fenofibrate of 200.

`CCC(CC)c1nn(-c2ccc(F)cc2)c2nc(C)cc(C(=O)O)c12`: the activation relative to fenofibrate in series [1] worked out at 205. The compound also yielded an EC50 in series [2] of 1450 nM. In turn, `CCC(C)c1nn(-c2ccc(Cl)cc2)c2nc(C)cc(C(=O)O)c12` (stereo not drawn) gave an activation relative to fenofibrate in series [1] of 176. The compound also returned an EC50 in [2] of 680 nM.

In turn, `Cc1cc(C(=O)O)c2c(C(C)(C)C)nn(-c3cccc(Cl)c3)c2n1` yielded an activation relative to fenofibrate in series [1] of 5.75.

Compound `CC(C)c1nn(-c2cccc(Cl)c2)c2nc(C3CC3)cc(C(=O)O)c12` gave an activation relative to fenofibrate in series [1] of 163. Besides, the EC50 in [2] was over 1340 nM. In turn, `Cc1cc(C(=O)O)c2c(C(C)C)nn(-c3cccc(Cl)c3)c2n1` displayed an activation relative to fenofibrate in [1] of 96.7. Regarding `CC(C)c1nn(-c2ccc(Cl)cc2)c2nc(-c3ccccc3)cc(C(=O)O)c12`, the activation relative to fenofibrate in [1] is 243. Further, the half-maximal effective concentration (EC50) in series [2] was determined as 1800 nM. On to `O=C(O)c1cc(C2CC2)nc2c1c(C1CCCC1)nn2-c1ccc(Cl)cc1`, for which the activation relative to fenofibrate in [1] is 76.8. Turning to `CCc1cc(C(=O)O)c2c(C3CCCC3)nn(-c3ccc(Cl)cc3)c2n1`, in [1], the activation relative to fenofibrate was found to be 78.2.

In [1], `Cc1cc(C(=O)O)c2c(C(C)C)nn(-c3ccc(Cl)c(Cl)c3)c2n1` had an activation relative to fenofibrate of 51.

With `CCc1cc(C(=O)O)c2c(C(CC)CC)nn(-c3ccc(F)cc3)c2n1`, the activation relative to fenofibrate in series [1] came to 250. For the same compound, the half-maximal effective concentration (EC50) in series [2] amounted to 1530 nM. Take `CC(C)c1nn(-c2ccc(F)cc2)c2nc(C3CC3)cc(C(=O)O)c12`: in series [9], the fold change (FC) worked out at 151. Compound `CCC(C)c1nn(-c2ccc(Cl)cc2)c2nc(C3CC3)cc(C(=O)O)c12` (stereo not drawn) showed an activation relative to fenofibrate in [1] of 224. The same compound showed an EC50 in [2] of 460 nM. `CCc1cc(C(=O)O)c2c(C(C)C)nn(-c3ccc(I)cc3)c2n1`: the activation relative to fenofibrate in [1] amounted to 111. The same compound displayed a concentration for a half-maximal effect (EC50) in [2] of 1760 nM. Turning to `Cc1cc(C(=O)O)c2c(C3CCCC3)nn(-c3ccc(Cl)cc3)c2n1`, the activation relative to fenofibrate in series [1] worked out at 64.8. As for `CC(C)c1nn(-c2ccc(Cl)cc2)c2nc(C3CC3)cc(C(=O)O)c12`, in series [1], the activation relative to fenofibrate was 114. Also, the concentration giving a half-maximal response (EC50) in series [2] was over 2740 nM. `O=C(O)c1cc(C2CC2)nc2c1c(C1CCC1)nn2-c1ccc(Cl)cc1` came in with an activation relative to fenofibrate in series [1] of 88.3. As for `Cc1cc(C(=O)O)c2c(C(C)C)nn(-c3cccc(OCc4ccccc4)c3)c2n1`, in series [1], the activation relative to fenofibrate came to 47.4. Consider `CCc1cc(C(=O)O)c2c(C(CC)CC)nn(-c3ccc(Cl)cc3)c2n1`, for which, in series [1], the activation relative to fenofibrate came to 213. In [2], this compound gave an EC50 of 1240 nM. In the case of `Cc1cc(C(=O)O)c2c(C(C)(C)C)nn(-c3ccc(Cl)cc3)c2n1`, the activation relative to fenofibrate in series [1] worked out at 2.26. Besides, the inhibition result in series [10] is “inactive”.

`CC(C)c1nn(-c2ccc(Br)cc2)c2nc(C3CC3)cc(C(=O)O)c12` gave an activation relative to fenofibrate in series [1] of 199. Moreover, a half-maximal effect in series [2] (EC50) was put at 1980 nM. The like results for `CCc1cc(C(=O)O)c2c(C(C)C)nn(-c3cccc(Cl)c3)c2n1` were, in that order, 192 and over 2270 nM. In turn, `Cc1cc(C(=O)O)c2c(C(C)C)nn(-c3ccc(F)cc3)c2n1` displayed an activation relative to fenofibrate in series [1] of 79.2. The EC50 in series [2] was found to be 2060 nM. `Cc1cc(C(=O)O)c2c(C(C)C)nn(-c3ccc(C(F)(F)F)cc3)c2n1` had an activation relative to fenofibrate in series [1] of 26.

`CC(C)c1nn(-c2ccc(F)cc2)c2ncc(C(=O)O)c(Cl)c12` returned an activation relative to fenofibrate in series [1] of 6.21. In turn, `CCC(Cc1cc(C)nc2c1c(C(C)C)nn2-c1ccc(F)cc1)C(=O)O` (stereo not drawn) registered an activation relative to fenofibrate in series [1] of 1.53.
